The values that follow come from ChEMBL document CHEMBL4359929, “Piperidine and piperazine inhibitors of fatty acid amide hydrolase targeting excitotoxic pathology” (Bioorg Med Chem, 2019).

Data set [1] concerns the target T1, Fatty-acid amide hydrolase 1 (Homo sapiens, UniProt O00519).
T1 sequence (O00519 whole entry): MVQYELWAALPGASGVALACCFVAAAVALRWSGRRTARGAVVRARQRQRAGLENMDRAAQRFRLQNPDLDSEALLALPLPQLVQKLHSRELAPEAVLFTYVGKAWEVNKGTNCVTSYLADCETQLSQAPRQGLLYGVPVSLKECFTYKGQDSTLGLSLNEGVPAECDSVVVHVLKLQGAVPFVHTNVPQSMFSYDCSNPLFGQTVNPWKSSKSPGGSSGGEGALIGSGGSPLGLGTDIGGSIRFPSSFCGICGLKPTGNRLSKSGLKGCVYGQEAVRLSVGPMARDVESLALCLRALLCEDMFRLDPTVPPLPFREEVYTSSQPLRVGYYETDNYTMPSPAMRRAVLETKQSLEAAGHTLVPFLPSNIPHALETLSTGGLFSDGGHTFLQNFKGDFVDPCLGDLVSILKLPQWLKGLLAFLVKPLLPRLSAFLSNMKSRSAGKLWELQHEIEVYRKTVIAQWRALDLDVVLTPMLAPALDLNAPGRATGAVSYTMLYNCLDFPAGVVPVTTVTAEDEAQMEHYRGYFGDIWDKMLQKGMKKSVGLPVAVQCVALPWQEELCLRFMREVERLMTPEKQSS
As to the kind of experiment: Inhibition of human recombinant MBP-tagged FAAH expressed in Escherichia coli cells using AAMCA as substrate incubated for 15 mins followed by substrate addition and measured after every 20 mins for 4 hrs by fluorescence based assay. The procedure, abridged:
(§1)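 Fluorescent enzyme assay in throughput format. Human recombinant FAAH or purified rat FAAH used arachidonoyl 7-amino-4-methylcoumarin amide as substrate; human recombinant MGL was run by a similar fluorometric procedure.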

The target of data set [2] is T2, Fatty-acid amide hydrolase 1 (Rattus norvegicus, UniProt P97612).
T2 sequence (P97612 whole entry): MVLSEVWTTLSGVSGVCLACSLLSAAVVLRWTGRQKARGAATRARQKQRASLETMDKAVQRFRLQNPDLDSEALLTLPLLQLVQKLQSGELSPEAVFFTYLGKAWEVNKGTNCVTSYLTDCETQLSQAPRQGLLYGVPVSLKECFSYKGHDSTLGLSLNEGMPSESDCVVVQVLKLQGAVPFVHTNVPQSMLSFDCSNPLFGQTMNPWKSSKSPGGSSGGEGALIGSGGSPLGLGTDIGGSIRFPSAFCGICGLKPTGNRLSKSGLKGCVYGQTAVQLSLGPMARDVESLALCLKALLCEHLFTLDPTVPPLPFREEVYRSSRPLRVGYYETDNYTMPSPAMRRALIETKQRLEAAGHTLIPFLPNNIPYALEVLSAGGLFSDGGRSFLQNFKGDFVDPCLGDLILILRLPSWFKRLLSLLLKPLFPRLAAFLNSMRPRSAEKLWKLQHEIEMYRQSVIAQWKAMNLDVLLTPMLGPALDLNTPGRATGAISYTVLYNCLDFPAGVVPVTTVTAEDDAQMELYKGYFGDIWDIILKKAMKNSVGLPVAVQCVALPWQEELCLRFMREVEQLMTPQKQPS
The data set can be described thus: Inhibition of rat recombinant His/GST-tagged FAAH expressed in Escherichia coli cells using AAMCA as substrate incubated for 15 mins followed by substrate addition and measured after every 20 mins for 4 hrs by fluorescence based assay. In outline: as §1

The target of the next data set is T3, Monoglyceride lipase (Homo sapiens, UniProt Q99685).
T3 sequence (Q99685 whole entry): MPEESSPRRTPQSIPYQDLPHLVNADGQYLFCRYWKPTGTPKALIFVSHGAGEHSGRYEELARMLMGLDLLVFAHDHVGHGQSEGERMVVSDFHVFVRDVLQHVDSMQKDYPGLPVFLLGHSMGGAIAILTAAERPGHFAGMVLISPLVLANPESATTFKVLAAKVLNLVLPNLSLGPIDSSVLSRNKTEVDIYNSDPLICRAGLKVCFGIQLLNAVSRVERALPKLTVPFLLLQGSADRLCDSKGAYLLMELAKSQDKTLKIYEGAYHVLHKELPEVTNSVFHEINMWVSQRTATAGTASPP
The data set can be described thus: Inhibition of human recombinant His-tagged MGL expressed in Escherichia coli BL21 DE3 cells using AHMMCE as substrate preincubated with enzyme for 15 mins followed by substrate addition and measured after every 15 mins for 3 hrs by fluorescence based assay. The procedure, abridged:
as §1

Data set [3] is described as follows: Stability in human liver microsomes assessed as half life. Type of data set: ADME, Microsome. The procedure, abridged: (§2)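 Stability assessed as half-life in human, rat and mouse plasma and gastric fluid, and in human, rat and mouse liver microsomal preparations.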
In general terms: Microsomes from liver hold many membrane-bound enzymes, among them those of drug oxidation.

Data set [4] in a line: Stability in rat liver microsomes assessed as half life. It counts as ADME, Microsome. In outline:
as §2

A short description of data set [5]: Stability in mouse liver microsomes assessed as half life. It counts as ADME, Microsome. In outline:
as §2

A short description of data set [6]: Stability in human plasma assessed as half life. Type of data set: ADME, cell-free. The procedure, abridged: as §2
Data set [7] can be described thus: Stability in rat plasma assessed as half life. Type of data set: ADME, cell-free. The procedure, abridged:
as §2

Data set [8] is described as follows: Stability in mouse plasma assessed as half life. Type of data set: ADME, cell-free. In outline: as §2
A short description of data set [9]: Stability in human gastric fluid assessed as half life. Type of data set: ADME, tissue-based, Gastric juice. In outline:
as §2

A short description of data set [10]: Stability in rat gastric fluid assessed as half life. It counts as ADME, tissue-based, Gastric juice. In outline: as §2
Data set [11] can be described thus: Stability in mouse gastric fluid assessed as half life. Type of data set: ADME, tissue-based, Gastric juice. The procedure, abridged:
as §2

Data set [12] is filed under the species Homo sapiens. The data set can be described thus: Selectivity ratio of IC50 for human recombinant His-tagged MGL expressed in Escherichia coli BL21 DE3 cells to IC50 for human recombinant MBP-tagged FAAH expressed in Escherichia coli cells by fluorescence based assay.
For data set [13], the species on record is Homo sapiens. As to the kind of experiment: Selectivity ratio of IC50 for human full length ABHD6 expressed in Escherichia coli cells to IC50 for human recombinant MBP-tagged FAAH expressed in Escherichia coli cells by fluorescence based assay.
In data set [14] the target is Cannabinoid receptor 1 (Rattus norvegicus) (UniProt P20272). As to the kind of experiment: Displacement of [3H]CP55940 from CB1 receptor in rat brain by competition-equilibrium binding analysis. It counts as tissue-based. In outline: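 Rat brain membranes as CB1 source; competition-equilibrium binding against [3H]CP-55,940.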
Target sequence in this assay (P20272 whole entry): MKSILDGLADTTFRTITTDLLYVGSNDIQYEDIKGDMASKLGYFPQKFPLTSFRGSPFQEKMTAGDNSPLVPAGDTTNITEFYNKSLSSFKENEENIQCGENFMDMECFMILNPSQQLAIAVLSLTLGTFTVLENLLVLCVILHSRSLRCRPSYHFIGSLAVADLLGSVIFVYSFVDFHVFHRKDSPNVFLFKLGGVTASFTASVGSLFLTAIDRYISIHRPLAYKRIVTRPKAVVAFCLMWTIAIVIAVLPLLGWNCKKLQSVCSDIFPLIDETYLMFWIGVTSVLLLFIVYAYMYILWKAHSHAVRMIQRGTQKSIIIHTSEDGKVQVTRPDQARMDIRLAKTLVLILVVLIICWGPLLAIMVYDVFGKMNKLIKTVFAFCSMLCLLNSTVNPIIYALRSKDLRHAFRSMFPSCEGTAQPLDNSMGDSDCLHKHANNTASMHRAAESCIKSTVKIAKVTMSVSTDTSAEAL
(In a radioligand displacement assay an active substance lowers the binding of a labelled ligand.)

For data set [15], the target named is Cannabinoid receptor 2 (Mus musculus) (UniProt P47936). The data set can be described thus: Displacement of [3H]CP55940 from mouse CB2 receptor expressed in HEK293 cells by competition-equilibrium binding analysis. Type of data set: cell-based. In outline:
(§3)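 HEK293 cell membranes expressing mouse or human CB2; competition-equilibrium binding against [3H]CP-55,940.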

For data set [16], the target named is Cannabinoid receptor 2 (Homo sapiens) (UniProt P34972). The data set can be described thus: Displacement of [3H]CP55940 from human CB2 receptor expressed in HEK293 cells by competition-equilibrium binding analysis. Type of data set: cell-based. In outline: as §3
Chain of Cannabinoid receptor 2 (Homo sapiens) (P34972 whole entry): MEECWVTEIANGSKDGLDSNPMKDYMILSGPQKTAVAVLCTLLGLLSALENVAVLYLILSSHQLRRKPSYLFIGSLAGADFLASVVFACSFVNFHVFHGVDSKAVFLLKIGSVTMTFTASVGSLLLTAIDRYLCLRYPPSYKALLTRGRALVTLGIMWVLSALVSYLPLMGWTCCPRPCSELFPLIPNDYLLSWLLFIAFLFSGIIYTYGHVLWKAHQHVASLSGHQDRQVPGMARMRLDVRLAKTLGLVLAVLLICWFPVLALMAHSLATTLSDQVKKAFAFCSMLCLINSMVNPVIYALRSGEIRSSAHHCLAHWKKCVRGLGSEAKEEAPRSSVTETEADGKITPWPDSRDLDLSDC
Data set [17] in a line: Selectivity ratio of IC50 for human recombinant His-tagged MGL expressed in Escherichia coli BL21 DE3 cells to IC50 for rat recombinant His/GST-tagged FAAH expressed in Escherichia coli cells by fluorescence based assay.
Data set [18] in a line: Selectivity ratio of IC50 for human full length ABHD6 expressed in Escherichia coli cells to IC50 for rat recombinant His/GST-tagged FAAH expressed in Escherichia coli cells by fluorescence based assay.
Data set [19] has as its target Cannabinoid receptor 1 (Rattus norvegicus) (UniProt P20272). As to the kind of experiment: Displacement of [3H]CP55940 from CB1 receptor in rat brain by competition-equilibrium binding analysis.
Target sequence in this assay (P20272 whole entry, looked up): as the sequence (P20272 whole entry) above

By pIC50 is commonly meant the IC50 on a negative log10 scale, so that one unit is a factor of ten. Broadly, the half-life is the time in which the quantity being followed falls by half.

pIC50: −log10 of the molar value. Activity calls are given as the source filed them. The calls are words filed in the database; no cut-off is given here.

Chain of Cannabinoid receptor 2 (Mus musculus) (P47936 whole entry): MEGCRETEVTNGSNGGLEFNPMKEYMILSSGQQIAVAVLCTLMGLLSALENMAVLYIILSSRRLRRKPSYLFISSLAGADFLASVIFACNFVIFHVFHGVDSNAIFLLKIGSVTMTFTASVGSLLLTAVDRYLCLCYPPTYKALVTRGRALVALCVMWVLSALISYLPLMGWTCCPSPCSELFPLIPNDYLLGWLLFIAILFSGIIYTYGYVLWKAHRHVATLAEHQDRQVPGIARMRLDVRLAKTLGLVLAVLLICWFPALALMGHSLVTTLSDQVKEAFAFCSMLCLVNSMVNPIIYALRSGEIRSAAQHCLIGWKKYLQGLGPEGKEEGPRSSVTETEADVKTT

With `C[C@@H]1CN(c2ccccc2)CCN1C(=O)Oc1cccc(N2CCS(=O)(=O)CC2)c1`, the results for the negative-log IC50 (pIC50) (in data set [1]; in data set [2]; on Monoglyceride lipase) were 7.75, 8.24 and < 6.00, respectively. Also, the half-life in [3] is 15 to 25 min; in [4], 15 to 25 min; in data set [5] it was 15 to 25 min; in data set [6], > 60 min; in data set [7], > 60 min; in data set [8], > 60 min. The half-life in data set [9], in [10] and in [11] was > 60 min each time. Further, the Ratio IC50 (in the data set listed under Homo sapiens [12]; in the data set listed under Homo sapiens [13]; in data set [17]; in data set [18]) was > 1000 throughout. The outcome in data set [14], in data set [15], in [16] and in data set [19] was inactive.
On to `O=C(Oc1cccc(N2CCS(=O)(=O)CC2)c1)N1CCC(c2ccccc2)CC1`, for which the negative logarithm of the IC50 (pIC50) in data set [1] was 8.10; in data set [2] it was 8.22; at Monoglyceride lipase, < 6.00. For the same molecule, the half-life in [3] is 15 to 25 min; in data set [4], 15 to 25 min; in data set [5], 15 to 25 min; in [6] it was > 60 min; in data set [7], > 60 min; in data set [8], > 60 min. The half-life in [9], in [10] and in [11] was > 60 min throughout. For the same molecule, the Ratio IC50 (in the data set listed under Homo sapiens [12]; in the data set listed under Homo sapiens [13]; in data set [17]; in data set [18]) was > 1000 each time. Besides, the outcome in data set [14], in data set [15], in data set [16] and in [19] was inactive.
For `CC1CN(c2ccccc2)CCN1C(=O)Oc1cccc(N2CCS(=O)(=O)CC2)c1` (stereo not given), the negative-log IC50 (pIC50) is 8.59 in data set [1], 8.26 in [2] and < 6.00 at Monoglyceride lipase. The half-life in data set [3] is 15 to 25 min; in data set [4], 15 to 25 min; in data set [5], 15 to 25 min; in data set [6], > 60 min; in data set [7] it was > 60 min; in data set [8], > 60 min. Also, the half-life in data set [9], in data set [10] and in data set [11] was > 60 min throughout. In addition, the Ratio IC50 (in the data set filed under Homo sapiens [12]; in the data set listed under Homo sapiens [13]; in data set [17]; in data set [18]) was > 1000 in each case. Moreover, the result in [14], in data set [15], in data set [16] and in [19] was inactive.
With `COc1ccc(N2CCN(C(=O)Oc3cccc(N4CCS(=O)(=O)CC4)c3)[C@H](C)C2)cc1`, the results for the pIC50 (in data set [1]; in data set [2]; on Monoglyceride lipase) were 7.95, 8.13 and < 6.00, respectively. Moreover, the half-life is 15 to 25 min in data set [3]; 15 to 25 min in [4]; 15 to 25 min in [5]; > 60 min in data set [6]; > 60 min in data set [7]; > 60 min in data set [8]. The half-life in [9], in data set [10] and in data set [11] was > 60 min each time. Also, the Ratio IC50 (in the data set filed under Homo sapiens [12]; in the data set listed under Homo sapiens [13]; in data set [17]; in data set [18]) was > 1000 in each case. Further, the outcome in data set [14], in data set [15], in data set [16] and in [19] was inactive.
As to `COc1ccc(N2CCN(C(=O)Oc3cccc(N4CCOCC4)c3)[C@H](C)C2)cc1`, the pIC50 in [1] was 8.39; in data set [2] it was 8.28; on Monoglyceride lipase it was < 6.00. Moreover, the half-life in [3] was 15 to 25 min; in [4] it was 15 to 25 min; in data set [5], 15 to 25 min; in data set [6], > 60 min; in data set [7] it was > 60 min; in data set [8], > 60 min. Moreover, the half-life in [9], in data set [10] and in [11] was > 60 min each time. Moreover, the Ratio IC50 (in the data set listed under Homo sapiens [12]; in the data set listed under Homo sapiens [13]; in data set [17]; in [18]) was > 1000 each time. In addition, the result in [14], in data set [15], in data set [16] and in data set [19] was inactive.
For `COc1ccc(C2CCN(C(=O)Oc3cccc(N4CCS(=O)(=O)CC4)c3)CC2)cc1`, the values for the negative-log IC50 (pIC50) (in data set [1]; in data set [2]; at Monoglyceride lipase) were 8.20, 8.58 and < 6.00, respectively. Further, the half-life is 15 to 25 min in [3]; 15 to 25 min in data set [4]; 15 to 25 min in data set [5]; > 60 min in [6]; > 60 min in [7]; > 60 min in [8]. For the same molecule, the half-life in data set [9], in [10] and in [11] was > 60 min throughout. The Ratio IC50 (in the data set filed under Homo sapiens [12]; in the data set listed under Homo sapiens [13]; in [17]; in data set [18]) was > 1000 throughout. Besides, the outcome in data set [14], in data set [15], in data set [16] and in data set [19] was inactive.
